Test results reported in ChEMBL document CHEMBL1134250, “Inhibition of neuronal nitric oxide synthase by 7-methoxyindazole and related substituted indazoles” (Bioorg Med Chem Lett, 2001).

Legend:
[1] = tested on: Mus musculus; assay: Antinociceptive activity in Writhing test in mice(ip) at a dose of 15 mg/kg (p<0.001)
[2] = biological target: T1, Nitric oxide synthase 1 (Rattus norvegicus, UniProt P29476); assay: In vitro inhibitory concentration against rat cerebellar neuronal nitric oxide synthase; No effect
T1 sequence (P29476 whole entry): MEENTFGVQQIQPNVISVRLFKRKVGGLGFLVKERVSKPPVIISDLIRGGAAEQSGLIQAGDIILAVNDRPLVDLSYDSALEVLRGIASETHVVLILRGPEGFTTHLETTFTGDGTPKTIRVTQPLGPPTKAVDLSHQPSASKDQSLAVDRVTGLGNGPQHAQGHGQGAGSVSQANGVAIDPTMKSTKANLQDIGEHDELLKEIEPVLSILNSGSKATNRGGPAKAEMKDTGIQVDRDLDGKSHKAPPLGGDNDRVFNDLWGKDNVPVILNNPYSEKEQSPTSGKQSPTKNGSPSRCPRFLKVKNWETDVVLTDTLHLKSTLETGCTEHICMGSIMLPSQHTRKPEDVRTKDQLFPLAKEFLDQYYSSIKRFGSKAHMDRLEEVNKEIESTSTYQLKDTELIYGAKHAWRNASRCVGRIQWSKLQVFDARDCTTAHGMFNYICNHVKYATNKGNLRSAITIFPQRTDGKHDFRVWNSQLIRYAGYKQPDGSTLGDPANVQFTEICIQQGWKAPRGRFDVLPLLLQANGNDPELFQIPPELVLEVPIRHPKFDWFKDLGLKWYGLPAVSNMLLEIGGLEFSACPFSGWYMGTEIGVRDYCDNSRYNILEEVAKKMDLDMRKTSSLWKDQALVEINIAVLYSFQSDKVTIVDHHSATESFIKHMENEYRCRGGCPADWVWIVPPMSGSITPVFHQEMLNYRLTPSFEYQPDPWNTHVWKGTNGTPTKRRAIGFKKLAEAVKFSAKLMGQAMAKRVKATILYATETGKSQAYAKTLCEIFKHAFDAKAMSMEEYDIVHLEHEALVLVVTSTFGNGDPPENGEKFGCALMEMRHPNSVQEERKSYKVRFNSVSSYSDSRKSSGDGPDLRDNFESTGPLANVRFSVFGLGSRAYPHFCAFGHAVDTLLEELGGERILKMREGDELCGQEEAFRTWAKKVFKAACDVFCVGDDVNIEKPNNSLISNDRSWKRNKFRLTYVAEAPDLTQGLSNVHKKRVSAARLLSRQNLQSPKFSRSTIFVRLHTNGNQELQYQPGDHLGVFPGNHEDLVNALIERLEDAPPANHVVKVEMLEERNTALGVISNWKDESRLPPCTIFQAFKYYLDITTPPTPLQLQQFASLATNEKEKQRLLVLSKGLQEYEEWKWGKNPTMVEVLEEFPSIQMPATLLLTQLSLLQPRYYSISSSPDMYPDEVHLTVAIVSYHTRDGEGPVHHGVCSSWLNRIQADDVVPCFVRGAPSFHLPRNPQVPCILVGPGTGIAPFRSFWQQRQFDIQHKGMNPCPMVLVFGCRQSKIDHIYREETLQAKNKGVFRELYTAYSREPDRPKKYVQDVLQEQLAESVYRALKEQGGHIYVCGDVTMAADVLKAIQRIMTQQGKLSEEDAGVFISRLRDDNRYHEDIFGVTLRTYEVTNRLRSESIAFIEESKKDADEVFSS
In short: (§1)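 Rat cerebellum homogenate nNOS. L-[3H]arginine to L-[3H]citrulline conversion with 1 mM CaCl2, 200 μM β-NADPH, 0.88 μM L-arginine and 0.12 µM L-[3H]arginine, 15 min at 37 °C. Vehicle ethanol or DMSO 0.4–0.8%. IC50 from inhibition curves at 0.1, 1, 10 and 100 µM. Mean ± SEM, 1–6 experiments.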

[3] = biological target: Nitric oxide synthase 1 (Rattus norvegicus) (UniProt P29476); assay: In vitro percent inhibition of rat cerebellar neuronal nitric oxide synthase at a concentration of 100 uM
Sequence of Nitric oxide synthase 1 (Rattus norvegicus) (P29476 whole entry): as above
In short: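 Rat cerebellar homogenate nNOS, assayed as L-[3H]arginine to L-[3H]citrulline conversion (1 mM CaCl2, 200 μM β-NADPH, 0.88 μM L-arginine, 0.12 µM L-[3H]arginine, 15 min, 37 °C). Compound at 100 µM in ethanol or DMSO vehicle. Result given as % inhibition.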

[4] = biological target: T1, Nitric oxide synthase 1; assay: In vitro inhibitory concentration against rat cerebellar neuronal nitric oxide synthase
[5] = biological target: Nitric oxide synthase 1 (Rattus norvegicus) (UniProt P29476); assay: Ex vivo inhibition of rat cerebellar neuronal nitric oxide synthase after intraperitoneal administration in rats.; type: functional, organism-based; conditions: concentration not given here
In short: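 Rats, n=6, received 50 mg/kg ip in arachis oil. Cerebellum removed 30 min later. nNOS activity measured ex vivo as L-[3H]arginine to L-[3H]citrulline conversion. Expressed as % inhibition.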

[6] = biological target: T1, Nitric oxide synthase 1; assay: In vitro inhibitory concentration against rat cerebellar neuronal nitric oxide synthase; no effect
In short: as §1

[7] = tested on: Mus musculus; assay: Antinociceptive activity in Writhing test in mice(ip) at a dose of 50 mg/kg (p<0.001); type: functional
[8] = tested on: Mus musculus; assay: Antinociceptive activity in Writhing test in mice(ip) at a dose of 10 mg/kg (p<0.05); type: functional
[9] = tested on: Mus musculus; assay: Antinociceptive activity in Writhing test in mice(ip) at a dose of 25 mg/kg (p<0.05); type: functional
[10] = tested on: Mus musculus; assay: Effect of l-Arginine on Antinociceptive activity in mice(ip) at a dose of 50 mg/kg (p<0.05); type: functional

SMILES	inhibition [3]	IC50 [4]	further results
CC(=O)Oc1ccccc1C(=O)O [ASPIRIN]			No. of writhes [1]: 3.5
COc1cccc2[nH]ncc12	30%	> 100 µM	
COc1ccc2[nH]ncc2c1	25%	> 100 µM	
Oc1cccc2cn[nH]c12	7%	> 100 µM	
Brc1ccc2[nH]ncc2c1		75 µM	
O=[N+]([O-])c1cccc2cn[nH]c12 [7-NITROINDAZOLE]			No. of writhes [7]: 6.2; inhibition [5]: 92%
COc1cccc2c[nH]nc12	80%	6.3 µM	No. of writhes [8]: 15.4; No. of writhes [9]: 12.2; No. of writhes [7]: 4.7; No. of writhes [10]: 10.6
Clc1ccc2cn[nH]c2c1		28 µM	

The next lines start with results.

inhibition [3]	IC50 [4]	SMILES	further results
0%		COc1ccc2c[nH]nc2c1	IC50 [2]: Not Active
	> 100 µM	Fc1ccc2[nH]ncc2c1	
	30 µM	FC(F)(F)c1ccccc1-n1ccnc1	inhibition [5]: 45%
0%		c1ccc(COc2cccc3c[nH]nc23)cc1	IC50 [6]: Not Active
	> 100 µM	Cc1ccc2cn[nH]c2c1	
0%		COc1cccc2c(I)[nH]nc12	IC50 [6]: Not Active
50%	100 µM	CCOc1cccc2c[nH]nc12	
